Drawing on ChEMBL document CHEMBL4823296, “NMR-Guided Design of Potent and Selective EphA4 Agonistic Ligands” (J Med Chem, 2021), this text covers Kd, Activity and solubility for two compounds.

One data set has as its target Ephrin type-A receptor 2 (Homo sapiens, UniProt P29317). The experiment in a line: Binding affinity to N-terminal His tagged EphA2 LBD (27 to 200 residues) (unknown origin) expressed in Origami (DE3) cells by isothermal titration calorimetry. On the technique in general: Isothermal titration calorimetry measures the heat released or taken up as one component is titrated into another.

Data set [1] deals with Neuron. Description: Cytoprotective activity against patient derived induced astrocyte-mediated B6-Cg-Tg(Hlxb9-GFP)1Tmj/J (Hb9-GFP) mouse motor neuron death at 100 uM measured after 3 days by imaging method. It counts as functional, tissue-based. The conditions noted are these: time 3.0 day. The gist of the method: (§1)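 Patient fibroblast-derived NPCs differentiated 5 days into induced astrocytes (DMEM, 10% FBS, 0.2% N2), seeded 10,000 per well; 24 h later GFP+ (HB9 promoter) motor neurons sorted from mouse embryoid bodies added at 10,000 per well together with compound. Imaged up to 3 days; neurons with neurites >50 μm counted alive, normalized to healthy-control survival; at least 2 independent experiments.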

Data set [2] can be described thus: Aqueous solubility of compound. It counts as physicochemical. The conditions noted are these: buffer.
Data set [3] deals with T1, Ephrin type-A receptor 4 (Homo sapiens, UniProt P54764). Description: Displacement of EphrinA5 from N-terminal His tagged EphA4 LBD (unknown origin) (29 to 209 residues) expressed in Rosetta-Gami B(DE3) cells by 2D-[13C-1H] HSQC NMR spectroscopy. It counts as cell-based. The conditions noted are these: filed as agonist.
T1 sequence (P54764 whole entry, the tested form may be a part): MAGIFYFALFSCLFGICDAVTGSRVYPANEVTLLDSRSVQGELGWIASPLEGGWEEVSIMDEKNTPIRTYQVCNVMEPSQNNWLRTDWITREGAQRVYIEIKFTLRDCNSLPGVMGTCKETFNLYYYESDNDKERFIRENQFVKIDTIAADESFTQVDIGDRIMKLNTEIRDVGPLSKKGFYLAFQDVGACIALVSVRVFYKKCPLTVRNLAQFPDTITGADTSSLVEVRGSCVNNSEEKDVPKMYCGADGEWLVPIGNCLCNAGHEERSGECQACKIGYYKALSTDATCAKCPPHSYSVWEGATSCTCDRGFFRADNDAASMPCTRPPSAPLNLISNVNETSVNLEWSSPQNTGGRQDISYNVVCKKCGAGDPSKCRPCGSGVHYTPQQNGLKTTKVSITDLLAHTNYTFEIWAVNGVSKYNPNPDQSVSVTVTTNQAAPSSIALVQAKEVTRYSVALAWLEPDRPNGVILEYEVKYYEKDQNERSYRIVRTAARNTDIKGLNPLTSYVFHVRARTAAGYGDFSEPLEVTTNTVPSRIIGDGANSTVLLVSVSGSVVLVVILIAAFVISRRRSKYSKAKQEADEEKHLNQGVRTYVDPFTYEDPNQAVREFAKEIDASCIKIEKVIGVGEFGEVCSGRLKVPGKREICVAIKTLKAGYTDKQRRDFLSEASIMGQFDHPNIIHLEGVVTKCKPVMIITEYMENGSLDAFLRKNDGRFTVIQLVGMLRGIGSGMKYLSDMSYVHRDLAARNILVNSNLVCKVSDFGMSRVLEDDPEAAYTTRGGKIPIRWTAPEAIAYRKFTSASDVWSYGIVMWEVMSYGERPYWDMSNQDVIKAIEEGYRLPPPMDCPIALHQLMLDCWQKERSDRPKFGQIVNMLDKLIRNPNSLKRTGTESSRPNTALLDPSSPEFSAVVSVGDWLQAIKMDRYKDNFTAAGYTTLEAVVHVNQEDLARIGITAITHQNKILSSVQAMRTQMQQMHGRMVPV
The target in data set [4] is Ephrin type-A receptor 4 (Mus musculus) (UniProt Q03137). Description: Agonist activity at EphA4 in B6-Cg-Tg(Hlxb9-GFP)1Tmj/J (Hb9-GFP) mouse primary spinal cord motor neuron cells assessed as protein phosphorylation at […] residues at 1 to 10 uM incubated for 30 mins by Western blotting analysis. The conditions noted are these: filed as agonist, dose 1-10 µM. The gist of the method: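 Hb9-GFP mouse motor neurons from P0–2 spinal cords (papain/DNase I dissociation, OptiPrep purification), plated on poly-D-lysine/laminin in Neurobasal/B27, then 5% horse serum plus CNTF; at 2 DIV treated 30 min at 37°C, 5% CO2/10% O2, at 1 or 10 μM; 0.1% DMSO, pre-clustered Fc and ephrinA1-Fc (2 μg/mL) controls. Lysates immunoprecipitated with anti-EphA4, blotted for phosphotyrosine, reprobed for EphA4; pEphA4/total EphA4 band density ratio; SEM, each experiment repeated 3 times.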
Ephrin type-A receptor 4 (Mus musculus), sequence (Q03137 whole entry): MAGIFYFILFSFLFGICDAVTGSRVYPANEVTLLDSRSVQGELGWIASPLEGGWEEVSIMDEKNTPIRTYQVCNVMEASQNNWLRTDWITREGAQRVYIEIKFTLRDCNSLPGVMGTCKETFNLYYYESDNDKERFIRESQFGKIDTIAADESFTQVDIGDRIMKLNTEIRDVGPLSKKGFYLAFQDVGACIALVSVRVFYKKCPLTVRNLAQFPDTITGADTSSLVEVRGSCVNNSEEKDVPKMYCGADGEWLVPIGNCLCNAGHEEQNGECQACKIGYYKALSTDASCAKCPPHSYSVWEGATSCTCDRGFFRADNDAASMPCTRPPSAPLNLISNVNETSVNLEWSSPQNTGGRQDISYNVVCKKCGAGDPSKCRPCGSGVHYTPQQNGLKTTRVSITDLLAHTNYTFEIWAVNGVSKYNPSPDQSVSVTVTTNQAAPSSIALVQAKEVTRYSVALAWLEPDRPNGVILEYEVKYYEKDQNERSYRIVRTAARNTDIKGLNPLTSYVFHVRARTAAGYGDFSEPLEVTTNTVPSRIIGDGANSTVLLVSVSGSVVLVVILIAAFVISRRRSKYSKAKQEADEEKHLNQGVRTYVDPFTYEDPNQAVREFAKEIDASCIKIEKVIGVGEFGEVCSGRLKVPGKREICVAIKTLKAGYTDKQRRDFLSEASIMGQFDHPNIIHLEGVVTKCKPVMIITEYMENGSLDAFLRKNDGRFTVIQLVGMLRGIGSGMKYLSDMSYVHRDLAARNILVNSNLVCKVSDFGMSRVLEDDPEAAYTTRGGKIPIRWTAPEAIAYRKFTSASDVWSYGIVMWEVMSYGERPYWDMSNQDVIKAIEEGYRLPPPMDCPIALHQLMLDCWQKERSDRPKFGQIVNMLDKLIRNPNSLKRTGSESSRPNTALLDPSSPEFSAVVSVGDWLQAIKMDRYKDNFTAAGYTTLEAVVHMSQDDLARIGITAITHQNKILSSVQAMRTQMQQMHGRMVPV
In general terms: In western blotting, separated proteins are transferred to a membrane and probed.

In data set [5] the test system is Neuron. The experiment in a line: Cytoprotective activity against patient derived induced astrocyte-mediated B6-Cg-Tg(Hlxb9-GFP)1Tmj/J (Hb9-GFP) mouse motor neuron death at 10 uM measured after 3 days by imaging method. It counts as functional, tissue-based. The conditions noted are these: time 3.0 day. The gist of the method:
as §1

The target in data set [6] is Ephrin type-A receptor 4 (Mus musculus) (UniProt Q03137). The experiment in a line: Agonist activity at EphA4 in B6-Cg-Tg(Hlxb9-GFP)1Tmj/J (Hb9-GFP) mouse spinal cord motor neurons assessed as induction of growth cone collapse at 1 to 10 uM by rhodamine-coupled phalloidin dye based inverted fluorescent microscopic method. The conditions noted are these: filed as agonist, dose 1-10 µM. The gist of the method:
(§2)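 Primary Hb9-GFP mouse spinal cord motor neurons at 2 DIV treated as in receptor activation assay (30 min, 37°C), 1 or 10 μM, alone or with pre-clustered ephrinA1-Fc (2 μg/mL); 0.1% DMSO negative control. Fixed in 2% paraformaldehyde, F-actin stained with rhodamine-phalloidin, ChAT immunolabelled; 20× fluorescence imaging, percent collapsed growth cones, 100 images per group; SEM, n=4–6 coverslips.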

Data set [7] shares this target. Description: Agonist activity at EphA4 in B6-Cg-Tg(Hlxb9-GFP)1Tmj/J (Hb9-GFP) mouse spinal cord motor neurons assessed as induction of growth cone collapse at 1 to 10 uM in presence of ephrin A1-Fc by rhodamine-coupled phalloidin dye based inverted fluorescent microscopic method. The conditions noted are these: filed as agonist, dose 1-10 µM. The gist of the method: as §2

The target of data set [8] is T1, Ephrin type-A receptor 4. The experiment in a line: Binding affinity to N-terminal His tagged EphA4 LBD (unknown origin) (29 to 209 residues) expressed in Rosetta-Gami B(DE3) cells by isothermal titration calorimetry.

Values after ≈ are worked out from the molar mass of the structure shown. Active and inactive are the calls of the source. No cut-off for these calls is given here. Non-standard residues stand in square brackets, D forms with d. Residues, ends and D or L forms follow the SMILES beside them. *: point of attachment. Cyclohexanoyl(1S,3S-3-NH2) = N[C@H]1CCC[C@H](C(=O)*)C1; Trp(5-OH) = N[C@@H](Cc1c[nH]c2ccc(O)cc12)C(=O)O; NH(4-morpholinophenyl) = c1cc(N2CCOCC2)ccc1N*; Bip = N[C@@H](Cc1ccc(-c2ccccc2)cc1)C(=O)O; hArg = N=C(N)NCCCC[C@H](N)C(=O)O Some results are limits rather than exact numbers.

Ephrin type-A receptor 2, sequence (P29317 whole entry, the tested form may be a part): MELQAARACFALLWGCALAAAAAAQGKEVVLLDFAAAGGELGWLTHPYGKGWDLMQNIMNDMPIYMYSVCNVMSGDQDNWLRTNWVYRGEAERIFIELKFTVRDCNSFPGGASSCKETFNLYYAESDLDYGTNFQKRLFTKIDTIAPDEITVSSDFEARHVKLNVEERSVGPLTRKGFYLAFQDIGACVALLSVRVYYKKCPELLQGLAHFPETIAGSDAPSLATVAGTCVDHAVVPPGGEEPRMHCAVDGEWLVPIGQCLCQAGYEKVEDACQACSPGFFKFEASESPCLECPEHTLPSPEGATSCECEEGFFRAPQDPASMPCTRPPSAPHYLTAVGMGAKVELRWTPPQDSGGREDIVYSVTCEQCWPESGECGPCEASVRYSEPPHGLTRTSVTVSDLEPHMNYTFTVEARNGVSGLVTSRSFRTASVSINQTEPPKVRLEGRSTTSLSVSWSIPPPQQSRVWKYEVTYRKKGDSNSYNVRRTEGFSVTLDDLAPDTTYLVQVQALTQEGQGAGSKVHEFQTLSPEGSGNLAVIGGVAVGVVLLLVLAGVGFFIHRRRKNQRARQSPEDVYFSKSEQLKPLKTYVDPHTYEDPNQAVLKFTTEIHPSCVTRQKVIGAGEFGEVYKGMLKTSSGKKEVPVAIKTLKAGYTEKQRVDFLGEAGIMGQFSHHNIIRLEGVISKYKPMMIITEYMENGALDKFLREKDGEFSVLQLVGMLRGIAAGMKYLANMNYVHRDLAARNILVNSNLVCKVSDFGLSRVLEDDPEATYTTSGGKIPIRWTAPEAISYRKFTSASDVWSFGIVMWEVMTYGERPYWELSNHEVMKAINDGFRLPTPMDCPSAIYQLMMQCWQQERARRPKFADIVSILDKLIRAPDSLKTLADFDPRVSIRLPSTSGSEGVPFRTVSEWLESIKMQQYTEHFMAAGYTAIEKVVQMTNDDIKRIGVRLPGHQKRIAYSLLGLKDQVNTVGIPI

One may read the Kd as the concentration at which binding is half-saturated. Low values mean higher affinity, high ones lower affinity. Broadly, the solubility is the dissolved amount per volume that the medium holds. For the compound `COc1ccc2[nH]cc(CCNC(=O)[C@H](Cc3ccncc3)NC(=O)[C@H](Cc3ccc(Cl)cc3)NC(=O)[C@H](Cc3c[nH]c4ccc(O)cc34)NC(=O)CCCN)c2c1`, the Kd entry at Ephrin type-A receptor 2 is reported as “Not Active”. Further, in the data set with Neuron [1], the outcome was Active. Moreover, the solubility in [2] (read-out: solubility) turned out to be 100 µM (≈ 80.7 µg/mL).

`N=C(N)NCCCC[C@H](NC(=O)[C@H](Cc1ccc(-c2ccccc2)cc1)NC(=O)[C@H](Cc1c[nH]c2ccc(O)cc12)NC(=O)[C@H]1CCC[C@H](N)C1)C(=O)NCC(=O)Nc1ccc(N2CCOCC2)cc1` ({Cyclohexanoyl(1S,3S-3-NH2)}-[Trp(5-OH)][Bip][hArg]G-{NH(4-morpholinophenyl)}): the result (at Ephrin type-A receptor 4 [3]; in [4]; in the data set with Neuron [5]; in data set [6]; in data set [7]) was Active. This compound registered a solubility in data set [2] of over 50000 µM. Besides, the affinity on Ephrin type-A receptor 4 [8], expressed as Kd, was 113 nM.
